From PubChem BioAssay
The list is not random: actives were taken first. Their share in the collection is about 0.83%.
OXTR ag: activates the human oxytocin receptor; AID 2435; CHO-OTR cells, Fluo-8 calcium fluorescence; normalized: DMSO 0%, oxytocin 100%; activation, % at 3 µM; P30559; actives 0.32% (n = 320,000);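 active = activation above the mean of all tested compounds plus 3 SD, cutoff set per screening run, cut at about 20% in these data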;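 also: peak over basal fluorescence ratio from a 100 s FLIPR kinetic read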
Target sequence (P30559 whole entry, looked up): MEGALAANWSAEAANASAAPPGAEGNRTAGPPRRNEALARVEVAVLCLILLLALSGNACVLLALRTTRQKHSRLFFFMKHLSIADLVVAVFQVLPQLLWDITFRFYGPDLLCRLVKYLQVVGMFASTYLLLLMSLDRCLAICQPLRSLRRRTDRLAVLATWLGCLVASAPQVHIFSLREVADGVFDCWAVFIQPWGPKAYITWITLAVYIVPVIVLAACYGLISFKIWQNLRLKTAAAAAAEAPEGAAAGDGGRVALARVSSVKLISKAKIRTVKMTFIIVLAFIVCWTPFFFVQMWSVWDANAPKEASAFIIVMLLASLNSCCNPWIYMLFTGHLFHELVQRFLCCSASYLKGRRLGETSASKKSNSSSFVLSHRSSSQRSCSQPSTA
CRFR2-BP ag: agonists of human CRF-binding protein/CRF-R2 receptor complex. HEK293 CRF-R2/CRF-BP, calcium dye fluorescence (FLIPR); percent of saturating CRF peptide response. activation, % at 13.2 µM. actives 0.46% (n = 350,000);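 active = activation of at least 50%, plus an integration ratio under a set limit after plate pattern correction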;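 also: plate controls were neutral control wells without compound for no effect and CRF at EC100 for full effect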
V1aR counter: activates human V1a receptor in oxytocin agonist counter-screen | P37288 | CHO-V1R cells, Fluo-8 calcium fluorescence, agonist mode; 0% DMSO, 100% 3 nM vasopressin | activation, % at 3 µM | actives 0.25% (n = 320,000) | AID 2797;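 active = activation above the mean activation of all tested compounds plus 3 SD, per screening run, cut at about 20% in these data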;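 also: signal is peak over basal fluorescence ratio across a 100 second FLIPR read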
Target sequence (P37288 whole entry, looked up): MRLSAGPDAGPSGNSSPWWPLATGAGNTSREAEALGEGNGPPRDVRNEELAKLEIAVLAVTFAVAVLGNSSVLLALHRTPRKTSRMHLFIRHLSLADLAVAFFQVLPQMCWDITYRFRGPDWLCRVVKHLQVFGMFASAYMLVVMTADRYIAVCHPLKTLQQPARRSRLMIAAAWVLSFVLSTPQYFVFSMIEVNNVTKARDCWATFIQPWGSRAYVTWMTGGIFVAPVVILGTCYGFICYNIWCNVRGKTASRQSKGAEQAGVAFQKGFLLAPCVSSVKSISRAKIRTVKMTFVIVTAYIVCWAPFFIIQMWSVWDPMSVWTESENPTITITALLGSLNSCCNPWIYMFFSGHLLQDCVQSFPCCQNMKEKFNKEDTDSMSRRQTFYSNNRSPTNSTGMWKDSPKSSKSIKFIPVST
TRPN1 ag: agonists of zebrafish TRPN1 channel | activation, % at 3 µM | HEK293 zebrafish TRPN1-YFP, Fluo-8 calcium fluorescence; 100% = response to 87 µM carbachol | actives 0.18% (n = 220,000);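 active = activation above its plate's cutoff, the mean activation of test wells on that plate plus 3 SD, cut at about 19% in these data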;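 also: 0% = DMSO alone and 100% = 87 µM carbachol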
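Control set: carbachol 87 µM as high control, DMSO as low control; system: HEK293 stable line with zebrafish TRPN1-YFP; read-out: % activation versus carbachol response; detection: intracellular calcium fluorescence with Fluo-8; doses: single test compound dose, 3 µM nominal, 0.3% DMSO; schedule: dye 1 h 37 °C plus 30 min RT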
OXTR potentiator: potentiators of human oxytocin receptor; P30559; CHO-OTR cells, Fluo-8 calcium fluorescence, potentiator mode; 0% = oxytocin EC15, 100% = EC100; activation, % at 3 µM; actives 0.061% (n = 320,000); AID 2445;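 active = activation above that plate's cutoff, the mean activation of tested compounds plus 3 SD, cut at about 6.6% in these data, passing the limit was not always enough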;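 also: 100% uses oxytocin at 75 nM as the full agonist control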
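Assay system: CHO cell line stably expressing human OTR | Also added: Oxytocin at about EC15, sub-maximal agonist stimulus | Times: Compound 6 min at room temperature before oxytocin, 100 s read | Measured by: Fluo-8 intracellular calcium fluorescence, ex 470-495, em 515-575 nm | Controls: EC15 oxytocin alone as 0%, 75 nM oxytocin as 100%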
TRPML3 ag: human mucolipin-3 channel agonism; Q8TDD5; HEK293 TRPML3-YFP, Fluo-8 calcium fluorescence; 100% = the carbachol control signal; activation, % at 3 µM; actives 0.29% (n = 220,000); AID 1448;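 active = activation above its plate's cutoff, the mean activation of the plate's test wells plus 3 SD, cut at about 12% in these data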;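 also: 0% = DMSO only wells and 100% = carbachol wells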
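Material: HEK293 cells stably carrying human TRPML3-YFP; compound dosing: single dose, 3 µM final nominal compound, 0.3% DMSO final; incubation: 1-h 37 °C dye load, 5-s basal, 120-s post-compound reads; technique: Fluo-8 intracellular calcium fluorescence, excitation 470-495 nm, emission 515-575 nm; read-out basis: percent activation from peak-to-basal fluorescence ratio, scaled between DMSO and carbachol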
TRPN1 ag 2: counter-screen for TRPML3 agonists: agonists of zebrafish TRPN1 channel; activation, % at 3 µM; shares compounds with TRPML3 ag; actives 10% (n = 310); HEK293 zebrafish TRPN1-YFP, Fluo-8 calcium fluorescence; scaled: carbachol wells 100%, DMSO wells 0%; AID 1525;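 active = mean activation over replicates above a set limit taken from the earlier TRPN1 channel primary screen, cut at about 19% in these data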;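 also: 100% = carbachol and 0% = 0.3% DMSO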
TRPML3 confirm: human TRPML3 agonism, confirmation; shares compounds with TRPML3 ag; activation, % at 3 µM; actives 80% (n = 310); HEK293 TRPML3-YFP, Fluo-8 calcium fluorescence; 100% set by carbachol, 0% by DMSO;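 active = activation above a set limit derived from the earlier primary screen, cut at about 12% in these data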
OXTR ag confirm: human OXTR agonism, confirmation; AID 434963; CHO-OTR cells, Fluo-8 calcium fluorescence, agonist; actives 20% (n = 390); shares compounds with OXTR ag; activation, % at 3 µM;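 active = mean activation above about 20% derived from the earlier single-dose screen, limit read from the data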;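 also: peak over minimum fluorescence ratio per well during a 100 second FLIPR read; 0% = DMSO alone and 100% = oxytocin high control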
V1R ag counter 3x: counter-screen for oxytocin receptor agonists: V1a receptor agonists; actives 10% (n = 390); activation, % at 3 µM; CHO-V1R cells, Fluo-8 calcium fluorescence, agonist; shares compounds with OXTR ag;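 active = mean activation over triplicate exceeds the hit threshold set in the earlier primary screen, cut at about 20% in these data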;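 also: peak over basal fluorescence ratio within a 100 second read; 0% = DMSO alone and 100% = 3 nM vasopressin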
V1aR agonist cf: confirmation of human vasopressin V1a receptor agonists. shares compounds with V1aR counter. CHO-V1R cells, Fluo-8 calcium fluorescence, agonist. activation, % at 3 µM. actives 20% (n = 180). AID 434964;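 active = average activation exceeds primary screen hit cutoff, cut at about 21% in these data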;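 also: peak over basal fluorescence ratio during a 100 s FLIPR read; 0% = DMSO only wells and 100% = 3 nM vasopressin wells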
OXTR ag counter: counter-screen for V1a receptor agonists: oxytocin receptor agonists; shares compounds with V1aR counter; CHO-OTR cells, Fluo-8 calcium fluorescence, agonist; activation, % at 3 µM; actives 10% (n = 180); AID 434969;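 active = mean activation over three repeats above the cutoff from the earlier oxytocin receptor agonist screen, cut at about 20% in these data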;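 also: peak over minimum fluorescence ratio within a 100 second FLIPR read; 0% = DMSO only wells and 100% = oxytocin high control wells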
The depositor's hits bear a star; . = no result shown.

SMILES	OXTR ag	CRFR2-BP ag	V1aR counter	TRPN1 ag	OXTR potentiator	TRPML3 ag	TRPN1 ag 2	TRPML3 confirm	others
O=C(CNC(=O)c1ccc(Cl)cc1Cl)OCC(=O)N1CCCC1=O	-0.9	2.0	0.1	.	-4.9	.	.	.
CCOC(=O)c1sc(=S)n(C)c1NC(=O)c1ccc(C(C)(C)C)cc1	2.6	9.2	7.2	11.2	-15.5	14.1*	15.7	10.0
CCOc1ccc(-n2c(=O)c3sccc3n(CC(=O)NC3CCCCC3)c2=O)cc1	-0.2	1.7	-0.6	.	-8.0	.	.	.
Cc1ccccc1SCC(=O)OCC(=O)NCc1ccccc1	-1.4	1.0	-1.5	.	-7.1	.	.	.
COc1cc2cc(C(c3nnnn3C3CCCC3)N3CCCCC3)c(=O)[nH]c2cc1OC (configuration not stated)	0.1	0.2	0.2	1.4	4.5	0.7	.	.
CCC(C(=O)OCC(=O)N1CCN(c2ccc(OC)cc2)CC1)c1ccccc1 (configuration not stated)	5.5	-0.2	5.3	.	-8.4	.	.	.
CCN(CC)C(=S)SCC(=O)NC12CC3CC(CC(C3)C1)C2	-3.2	-2.5	-0.4	-0.4	-9.6	11.7*	-0.2	28.2*
CCOC(=O)C1CCN(C(=O)C(C)N(c2ccc(Oc3ccccc3)cc2)S(C)(=O)=O)CC1 (configuration not stated)	.	-0.2	.	8.7	.	21.8*	7.6	17.9*
Cc1ccc(C)c(NC(=O)C2CCCN(c3cnccn3)C2)c1 (configuration not stated)	-0.8	-1.2	0.5	.	-2.9	.	.	.
CSc1ccc(/C=C2\C(=N)N3N=C(CC(=O)N4CCOCC4)SC3=NC2=O)cc1	-0.1	-4.2	0.8	.	-2.7	.	.	.
C=CCNc1ncnc2c1[nH]c1ccccc12	6.4	-0.5	5.3	6.2	-9.5	0.2	.	.
FC(F)Sc1ccc(NC(=S)NC2CCCC2)cc1	16.3	4.0	7.4	17.2	-12.8	12.5*	20.1*	6.9
CC1=NN(c2ccc(C)cc2C)C(=O)C1C(c1ccccc1O)C1C(=O)N(c2ccc(C)cc2C)N=C1C (configuration not stated)	0.6	-1.4	0.3	0.2	-0.2	0.7	.	.
COc1ccc(Cl)cc1C(=O)CSc1nnnn1C1CCCC1	1.9	-1.6	0.3	-1.1	-4.0	74.5*	-1.3	50.6*
CC(C)[C@H](N[C@@H](C)c1ccccc1)c1c(O)ccc2ccccc12	-0.9	-4.5	-1.1	.	-11.7	.	.	.
Cc1ccc(S(=O)(=O)c2c(C)nn(C(C)(C)C)c2OC(=O)C(C)(C)C)cc1	21.2*	7.2	5.5	4.4	-16.5	46.0*	4.8	38.8*	OXTR ag confirm=0.7;V1R ag counter 3x=3.1
CC(=O)C(Cc1ccccc1)NC(=O)CN1c2cccc3cccc(c23)S1(=O)=O (configuration not stated)	2.0	-2.0	1.6	.	-4.0	.	.	.
Cc1nnc(-c2ccccc2)c(=O)n1/N=C/c1c(O)ccc2ccccc12	16.3	25.2	25.0*	14.6	-11.7	13.2*	1.9	0.8	V1aR agonist cf=23.8*;OXTR ag counter=21.6*
O=C(C1=C(O)C(=O)N(c2nccs2)C1c1ccccc1)c1cc2ccccc2o1 (configuration not stated)	20.1*	167.6*	185.6*	16.1	-9.4	12.2*	5.2	1.9
CCN(CC)c1ccc2cc(/C(N)=N/NC(=O)c3cccs3)c(=O)oc2c1	5.9	.	11.3	10.9	-4.4	4.6	.	.
COc1cc(CNCc2ccccn2)ccc1OCc1ccc(Cl)cc1Cl	25.0*	1.6	10.8	-0.5	-8.5	0.0	.	.	OXTR ag confirm=4.6;V1R ag counter 3x=1.8
Cc1ccc(S(=O)(=O)N2CCC(=O)N(C(COCc3ccc(C(F)(F)F)cc3)C(C)C)CC2)cc1 (configuration not stated)	0.2	3.5	1.2	0.7	-9.7	54.9*	0.3	77.4*
COC(=O)c1ccc(CS(=O)(=O)c2ccc(C)cc2)o1	-0.1	0.9	-1.0	.	-0.1	.	.	.
COc1ccc(S(=O)(=O)NC2CCCCC2)c(C)c1C	-1.8	-3.5	-1.0	-2.0	-13.3	13.6*	-0.8	14.8*
O=C(Nc1ccncc1)Nc1ccc(F)c(Cl)c1	6.6	0.9	5.4	7.3	-15.2	12.0*	9.9	8.9
SMILES	OXTR ag	CRFR2-BP ag	V1aR counter	TRPN1 ag	OXTR potentiator	TRPML3 ag	TRPN1 ag 2	TRPML3 confirm	others
Cc1nn(C)cc1C(C(=O)NC1CCCCC1)N(C(=O)Cc1cccs1)c1ccc(C(C)C)cc1 (configuration not stated)	21.8*	0.1	0.9	2.1	-18.8	-0.3	.	.	OXTR ag confirm=5.3;V1R ag counter 3x=3.4
Cc1ccc(CN2C(=O)N/C(=C\c3ccc(N4CCOCC4)cc3)C2=O)cc1	0.0	3.8	0.2	-0.7	-8.4	0.8	.	.
Cc1cc(C)nc(/N=C(\N)Nc2ccc(-c3ccccc3)cc2)n1	22.6*	13.6	15.6	16.3	-17.3	14.6*	21.0*	10.7	OXTR ag confirm=13.8;V1R ag counter 3x=17.6
CN(CCOc1ccc(Cl)cc1)c1ccc(S(=O)(=O)N2CCCCC2)cn1	0.1	2.7	0.2	0.8	-5.5	44.6*	0.0	46.7*
Cc1sc(NC(=O)C2C3CCC(C3)C2C(=O)O)c(C(N)=O)c1-c1ccc(C(C)(C)C)cc1 (configuration not stated)	0.0	0.1	1.9	0.8	-5.6	18.1*	0.8	-0.4
CCOc1ccccc1N(CC(=O)Nc1ccccc1Br)S(=O)(=O)c1ccccc1	.	3.1	.	.	.	.	.	.
CCCCC(CC)C(=O)Nc1ncc([N+](=O)[O-])s1 (configuration not stated)	7.6	29.5	10.1	14.0	-13.1	12.6*	15.8	5.6
C=CCn1cc(CN2CCC(C(=O)Nc3cccc(-c4cccc(F)c4)c3)CC2)c(C)n1	2.3	0.5	5.0	.	-8.7	.	.	.
